Screens (PubChem)
Rows were chosen to be rich in hits. Some 1.8% of all compounds tested hit in one or more screens of this group.
PME-1 primary – PME-1 inhibitors via competitive probe labeling, primary screen, biochemical, fluorescence polarization, FP-Rh probe, HTS. Protein phosphatase methylesterase 1 (Homo sapiens), Q9Y570. recombinant PME-1. inhibition, % at 5.9 µM. actives 0.53% (n = 320,000). AID 2130, 2009;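 active means inhibition above the campaign mean of all compounds plus 3 SD, cut at about 26% in these data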;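 further: competitive labeling of PME-1 active site by serine hydrolase directed probe; inhibitors block probe labeling so polarization falls and inhibition rises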
Target sequence (Q9Y570 whole entry, looked up): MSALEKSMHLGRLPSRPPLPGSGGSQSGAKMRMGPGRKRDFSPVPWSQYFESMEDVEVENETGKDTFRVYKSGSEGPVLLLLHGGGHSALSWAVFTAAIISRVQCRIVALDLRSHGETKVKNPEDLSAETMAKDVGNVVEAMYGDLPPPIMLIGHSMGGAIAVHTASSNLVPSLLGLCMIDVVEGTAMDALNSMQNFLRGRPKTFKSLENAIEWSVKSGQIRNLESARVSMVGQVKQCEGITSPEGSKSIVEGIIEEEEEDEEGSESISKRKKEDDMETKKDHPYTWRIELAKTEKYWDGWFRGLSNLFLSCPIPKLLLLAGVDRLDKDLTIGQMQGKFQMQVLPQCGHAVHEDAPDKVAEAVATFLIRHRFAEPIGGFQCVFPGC
SIAE inh – human SIAE inhibitors, primary screen, biochemical, fluorescence polarization, FP-Rh probe, 1536-well HTS. inhibition, % at 9.66 µM. Sialate O-acetylesterase (Homo sapiens), Q9HAT2. actives 0.69% (n = 370,000). SIAE FP-Rh probe binding. AID 1053197, 2014;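 active means inhibition above a cutoff: mean of compounds within the control limits plus 3 SD of those, cut at about 17% in these data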
mABHD4 FP – ABHD4 inhibitors, primary screen, biochemical, fluorescence polarization, mouse; (Lyso)-N-acylphosphatidylethanolamine lipase (Mus musculus), Q8VD66; purified mABHD4, FP-Rh probe fluorescence polarization; actives 0.54% (n = 370,000); inhibition, % at 8.92 µM;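 active means inhibition exceeding the mean over every tested compound plus 3 SD, cut at about 30% in these data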
Target sequence (Q8VD66 whole entry, looked up): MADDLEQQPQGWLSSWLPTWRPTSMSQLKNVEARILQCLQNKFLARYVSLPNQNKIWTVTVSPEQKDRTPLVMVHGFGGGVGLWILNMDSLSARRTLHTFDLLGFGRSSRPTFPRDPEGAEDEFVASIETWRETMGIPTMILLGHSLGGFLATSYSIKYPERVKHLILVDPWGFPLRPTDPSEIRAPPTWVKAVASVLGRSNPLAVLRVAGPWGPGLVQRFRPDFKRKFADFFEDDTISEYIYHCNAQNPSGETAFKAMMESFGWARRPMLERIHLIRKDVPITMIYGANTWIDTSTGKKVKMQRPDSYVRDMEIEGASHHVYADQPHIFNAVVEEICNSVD
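Doses – 8.92 µM, single dose · Material – wild-type mouse ABHD4 protein · Replication – single well per compound (singlicate) · Measure – percent inhibition of probe binding, normalized to plate controls · Schedule – 45 min compound pre-incubation plus 60 min probe step, 25 °C · Detection – fluorescence polarization with parallel and perpendicular emission, 525/598 nm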
HTRA1 inh – HTRA1 serine protease inhibitors, primary screen, biochemical, fluorescence polarization, HTS | Q92743 | actives 0.5% (n = 340,000) | inhibition, % at 5.96 µM | recombinant HTRA1, FP-rhodamine activity-based probe | AID 504803, 2011; in the data active means inhibition above about 36%
Fam108B inh – mouse Fam108B serine hydrolase inhibitors, primary screen, counter-screen for RBBP9 inhibitor project, biochemical, fluorescence polarization; inhibition, % at 9.51 µM; actives 0.33% (n = 300,000); recombinant Fam108B, FP-Rh probe fluorescence polarization;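 active means inhibition above the screen mean inhibition plus 3 SD, computed separately per campaign, cut at about 18% in these data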;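 further: inhibitors lower polarization as less probe binds the enzyme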
TCR CD3 inh – inhibitors of human TCR-CD3 interaction, primary screen, biochemical, fluorescence, TAMRA-labeled TCR probe | T-cell receptor (TCR) | inhibition, % at 9.4 µM | actives 0.37% (n = 360,000) | AID 651800, 2012; in the data active means inhibition above about 19%;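 further: recombinant mutant TCR 2C K166C tagged with TAMRA read by polarization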
SIAE confirm – human SIAE inhibitors, retest, confirmation, biochemical, fluorescence polarization, FP-Rh probe, triplicate. shares compounds with SIAE inh. SIAE FP-Rh activity-based probe. inhibition, % at 9.66 µM. actives 13% (n = 2,300). AID 1117263, 2014;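 active means mean inhibition of the replicates above the hit cutoff set in the primary screen, cut at about 17% in these data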;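 further: inhibitors lower polarization as more probe stays unbound to SIAE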
Each line names hits and unclear results; the compound was inactive in the other large screens (follow-up assays come after a bar, where shown).

COc1ccc(C(=O)N/N=C/c2ccc(OC)c(CN3CCCc4ccccc43)c2)cc1	none
Cc1ccc(C(=O)N2CCN(c3cccc(C)c3C)CC2)cc1S(=O)(=O)N1CCOCC1	none (no result: Fam108B inh)
CCCCCCOC(=O)C[N+](C)(C)CCOC1CC2CCC1(C)C2(C)C (configuration not stated)	none
CSc1ccc(/C=C/C(=O)c2ccc(NC(=O)Cc3ccccc3)cc2)cc1	SIAE inh 31, TCR CD3 inh 51 | SIAE confirm 45
CN(C)/C=N/C(=S)Nc1cc(Cl)cc(Cl)c1	SIAE inh 17 | SIAE confirm inactive
CN1CCN(C(=O)c2ccc(-c3cnc4cccnn34)cc2)CC1	none (no result: PME-1 primary, HTRA1 inh, Fam108B inh)
CC(C)C(OC(=O)c1ccc(Cl)nc1)C(=O)NC1CCCCC1 (configuration not stated)	none
O=C(O)CSc1c2c(nc3cc(C(=O)N4CCOCC4)ccc13)CCCC2	SIAE inh 27 | SIAE confirm inactive
O=C(CN1C(=O)CSc2ccc(S(=O)(=O)N3CCOCC3)cc21)NCCc1ccccc1	none (no result: PME-1 primary, Fam108B inh)
COCC(=O)NCc1ccc2c(c1)cc(C)n2C	none
COc1cccc(CNC(=O)c2cccc(NC(=O)CC3SC(N4CCCCC4)=NC3=O)c2)c1 (configuration not stated)	none (no result: Fam108B inh)
Cc1ccc(NC(=O)C2CCN(c3nnc(-n4cccc4)s3)CC2)cc1C	none (no result: PME-1 primary, HTRA1 inh, Fam108B inh, TCR CD3 inh)
C#CCN1C(C(=O)OC)CN(CCCCCC)CCS1(=O)=O (configuration not stated)	none (no result: PME-1 primary, HTRA1 inh, Fam108B inh, TCR CD3 inh)
COc1c(OC(C)=O)ccc(/C=C/c2ccc3cccc(OCc4ccccc4)c3n2)c1[N+](=O)[O-]	SIAE inh 28 | SIAE confirm inactive
CCCc1nnc(SCc2ccc(OC)cc2)n1N	SIAE inh 18 | SIAE confirm inactive
CCN(CC)S(=O)(=O)c1cccc(C(=O)OC2CC(C)OC2=O)c1 (configuration not stated)	SIAE inh 17 | SIAE confirm inactive
CCN1CCN(S(=O)(=O)c2ccc(Cl)c(C(=O)Nc3ccccc3N3CCCCC3)c2)CC1	SIAE inh 17 | SIAE confirm inactive
O=S(=O)(c1ccc(Cl)c(NC(=S)N/N=C/c2ccc(O)cc2)c1)N1CCOCC1	SIAE inh 18 | SIAE confirm inactive
N=C(N)CCCOc1ccccc1-c1ccccc1	SIAE inh 20 | SIAE confirm inactive
CC(C)CC(=O)Nc1nnc(SCC(=O)Nc2nccs2)s1	none
CCN1CCN(c2ccc(S(=O)(=O)N3CCCCC3)cc2NC(=O)c2cccc(OC(F)F)c2)CC1	SIAE inh 20 | SIAE confirm inactive
COC(=O)[C@]12C[C@H](CC(=O)N3CCN(C(=O)C4CC4)CC3)C(=O)N(CCc3ccc(OC)c(OC)c3)C1=C[C@H](C1CCCC1)O[C@@H]2C	none (no result: PME-1 primary, HTRA1 inh, Fam108B inh, TCR CD3 inh)
O=C(c1cccc(Cl)c1)N1CCC(=O)N([C@H](COCc2cccc(Cl)c2)Cc2ccccc2)CC1	none (no result: PME-1 primary, HTRA1 inh, Fam108B inh)
COc1cccc(C(=O)N2CCN(Cc3ccccc3Br)CC2)c1	none
Oc1c(Br)cc(Br)cc1C=Nc1cccc2ncccc12	SIAE inh 22 | SIAE confirm inactive
CCN(CC)S(=O)(=O)c1cc(Cl)ccc1OC	none
Nc1[nH]c(C(=O)c2ccccc2)c(-c2ccc3ccccc3c2)c1C(=O)NCCc1ccc(Cl)cc1	none (no result: PME-1 primary, HTRA1 inh, Fam108B inh, TCR CD3 inh)
COc1ccc2[nH]c(O)c(N=NC(=O)Cc3cccs3)c2c1	SIAE inh 18 | SIAE confirm inactive
O=C(NC(=S)N1CCOCC1)c1cn(-c2ccccc2)nc1-c1ccc(F)cc1	SIAE inh 28 (no result: Fam108B inh) | SIAE confirm inactive
CCOC(=O)CC[C@H]1CC[C@]2(CCCN(C(=O)c3cccnc3)C2)O1	SIAE inh 30 (no result: PME-1 primary, HTRA1 inh, Fam108B inh, TCR CD3 inh) | SIAE confirm inactive
Clc1ccccc1/C=N/NC1=Nc2cccc3cccc1c23	none
CCOCCCNC(=S)Nc1ccc2nc(N3CCOCC3)cc(C)c2c1	SIAE inh 17 | SIAE confirm inactive
COc1ccc(-c2cc(-c3nnc(SCC(=O)Nc4ccccc4-c4ccccc4)n3N)[nH]n2)cc1	none (no result: PME-1 primary, HTRA1 inh, Fam108B inh, TCR CD3 inh)
Cc1cc2ccccn2c1C(=O)c1ccc(S(=O)(=O)N(C)C)cc1	SIAE inh 19 | SIAE confirm inactive
Oc1ccc(/C=N/N2CCN(C3c4ccccc4-c4ccccc43)CC2)cc1	none
O=C(Nc1ccccc1)Nc1csc2ccccc12	SIAE inh 18 (no result: HTRA1 inh) | SIAE confirm inactive
CCC(NC(=O)C1CCCN(c2ncccn2)C1)c1ccccc1 (configuration not stated)	none (no result: PME-1 primary, HTRA1 inh, Fam108B inh, TCR CD3 inh)
O=C(NNC(=S)Nc1ccccc1)Nc1ccccc1	none
O=S(=O)(CC1NCc2cc(F)ccc21)NCc1ccccc1 (configuration not stated)	none (no result: PME-1 primary, HTRA1 inh, Fam108B inh, TCR CD3 inh)
COCCn1c(-c2ccc(C#N)cc2)nc2c1c(=O)[nH]c(=O)n2Cc1ccccc1	none
Cc1ccccc1NC(=O)COC(=O)C1(C)CC1(Cl)Cl (configuration not stated)	SIAE inh 19 | SIAE confirm inactive
CCCOn1nnnc1-c1ccccc1	SIAE inh 18 | SIAE confirm inactive
CC(C)(C)S(=O)(=O)N1Cc2cc(CO)cc(CCO)c2[C@@H]1CCO	none (no result: PME-1 primary, Fam108B inh)
O=C(CSc1ccccn1)c1ccc2c(c1)OCO2	none
CCOC(=O)c1ccc(S(=O)(=O)NCC(c2ccc(N(C)C)cc2)c2c[nH]c3ccccc23)cc1 (configuration not stated)	SIAE inh 23 | SIAE confirm inactive
CCOC(=O)N1CCN(C2=C(NS(=O)(=O)c3ccc(NC(C)=O)cc3)C(=O)c3ccccc3C2=O)CC1	none
CC(C)CCNC(=O)C1CCN(c2cncnc2)CC1	none (no result: PME-1 primary, HTRA1 inh, Fam108B inh, TCR CD3 inh)
O=C(COc1ccc2ccc(=O)oc2c1)NC1CCCC1	none
CCC1CCC(N2CCN(c3ccc(F)cc3)CC2)CC1 (configuration not stated)	SIAE inh 17 (no result: PME-1 primary, Fam108B inh) | SIAE confirm inactive
COc1ccc2[nH]c(O)c(N=O)c2c1	SIAE inh 26 | SIAE confirm 23
COc1ccc(CNC(=O)C2CCC(=O)N(CCCN3CCCC3=O)C2)cc1 (configuration not stated)	none
COc1ccc(-c2cc(-c3nnc(SCC(=O)N4CCOCC4)n3N)[nH]n2)cc1	none (no result: PME-1 primary, HTRA1 inh, Fam108B inh, TCR CD3 inh)
